Measurements: PMC6955635 (Drug Design, Development and Therapy, 2020)

Columns and labels:
[1] = Pharmacokinetics, plasma AM, single-dose administration study; format: in vivo, human; settings: for AUC(0-t) / Cmax / Tmax / half-life: male, human, plasma, iv
[2] = Pharmacokinetics, plasma AM, multiple-dose administration study; format: in vivo, human; settings: for half-life: T1/2 (terminal plasma elimination half-life), Phoenix WinNonlin; for half-life / Tmax: multiple administration, 8-h iv infusion 15 ng/kg/min per day for 7 days, mean ± SD; for Tmax: Tmax (time to maximum measured plasma concentration)
[3] = system: normotensive and hypertensive patients; settings: 30 ng/kg/min, after 90 min of intravenous infusion; cited from earlier work
healthy males [4] = assay: Adverse events, single-dose administration study; format: in vivo, human; settings: single 12-h iv infusion, n = 6, number of subjects (%)
How it was run: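 Randomized, double-blind, dose-escalation study in healthy Japanese men: 8 per group, 1:3 placebo (D-mannitol) versus test compound at 3, 9 or 15 ng/kg/min. Single continuous IV infusion over 12 h (±30 min), hospitalized from the day before to the day after. Each escalation followed safety review of the next-day results. AEs were monitored throughout, plus vital signs, labs, physical exams and 12-lead ECG at set times. Monitor ECG ran to 24 h post-dose.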

healthy males [5] = assay: Clinical laboratory tests; format: in vivo, human; settings: all AM doses, single- and multiple-dose studies
healthy males [6] = assay: Adverse events, multiple-dose administration study; format: in vivo, human
[7] = male, human, plasma, iv, 15 ng/kg/min, Day 1
[8] = male, human, plasma, iv, 15 ng/kg/min, Day 7

CC[C@H](C)[C@H](NC(=O)[C@H](CCC(N)=O)NC(=O)[C@H](Cc1c[nH]cn1)NC(=O)[C@H](C)NC(=O)[C@H](CC(C)C)NC(=O)[C@H](CCCCN)NC(=O)[C@H](CCC(N)=O)NC(=O)[C@@H](NC(=O)[C@@H](NC(=O)[C@@H]1CSSC[C@H](NC(=O)CNC(=O)[C@H](Cc2ccccc2)NC(=O)[C@H](CO)NC(=O)[C@H](CCCNC(=N)N)NC(=O)[C@H](CC(C)C)NC(=O)CNC(=O)[C@H](CCC(N)=O)NC(=O)[C@H](Cc2ccccc2)NC(=O)[C@H](CC(N)=O)NC(=O)[C@H](CC(N)=O)NC(=O)[C@H](CCSC)NC(=O)[C@H](CO)NC(=O)[C@H](CCC(N)=O)NC(=O)[C@H](CCCNC(=N)N)NC(=O)[C@@H](N)Cc2ccc(O)cc2)C(=O)N[C@@H](CCCNC(=N)N)C(=O)N[C@@H](Cc2ccccc2)C(=O)NCC(=O)N[C@@H]([C@@H](C)O)C(=O)N1)[C@@H](C)O)C(C)C)C(=O)N[C@@H](Cc1ccc(O)cc1)C(=O)N[C@@H](CCC(N)=O)C(=O)N[C@@H](Cc1ccccc1)C(=O)N[C@H](C(=O)N[C@@H](CC(=O)O)C(=O)N[C@@H](CCCCN)C(=O)N[C@@H](CC(=O)O)C(=O)N[C@@H](CCCCN)C(=O)N[C@@H](CC(=O)O)C(=O)N[C@@H](CC(N)=O)C(=O)N[C@H](C(=O)N[C@@H](C)C(=O)N1CCC[C@H]1C(=O)N[C@@H](CCCNC(=N)N)C(=O)N[C@@H](CO)C(=O)N[C@@H](CCCCN)C(=O)N[C@H](C(=O)N[C@@H](CO)C(=O)N1CCC[C@H]1C(=O)N[C@@H](CCC(N)=O)C(=O)NCC(=O)N[C@@H](Cc1ccc(O)cc1)C(N)=O)[C@@H](C)CC)C(C)C)[C@@H](C)O [Adrenomedullin]
Increase of Cmax compared to the basal concentration of AM ([1]; high-dose AM group (15 ng/kg/min), single 12-h iv infusion): sevenfold | AUC(0-t) ([1]; 3 ng/kg/min): 0.163 ± 0.0212 ng·h/mL | Cmax ([1]; 3 ng/kg/min): 0.01 ± 0.0011 ng/mL | Tmax ([1]; 3 ng/kg/min): 9.3 ± 4.7 h | half-life ([1]; 3 ng/kg/min): 1.04 ± 0.92 h | AUC(0-t) ([1]; 9 ng/kg/min): 0.295 ± 0.0521 ng·h/mL | Cmax ([1]; 9 ng/kg/min): 0.0255 ± 0.0037 ng/mL | Tmax ([1]; 9 ng/kg/min): 10.7 ± 1.6 h | half-life ([1]; 9 ng/kg/min): 0.3 ± 0.2 h | AUC(0-t) ([1]; 15 ng/kg/min): 0.532 ± 0.0915 ng·h/mL | Cmax ([1]; 15 ng/kg/min): 0.0504 ± 0.0093 ng/mL | Tmax ([1]; 15 ng/kg/min): 10 ± 2.2 h | half-life ([1]; 15 ng/kg/min): 0.23 ± 0.15 h | Accumulation of plasma AM ([2]; after the end of the 7-day AM administration, 15 ng/kg/min 8 h per day): accumulation was not observed | Cmax ([2]; male, human, plasma, iv, 15 ng/kg/min): 0.0479 ± 0.0109 ng/mL | half-life [2, 7]: 0.45 ± 0.66 h | half-life [2, 8]: 0.17 ± 0.07 h | Tmax [2, 7]: 7.2 ± 1.1 h | Tmax [2, 8]: 6.8 ± 1.1 h | Effect on BP [3]: clear decrease in BP | Any adverse event (healthy males [4]; high dose 15 ng/kg/min): 2(33.3%) | Deaths (healthy males [4]; high dose 15 ng/kg/min): 0 | Diarrhea (gastrointestinal disorders) (healthy males [4]; high dose 15 ng/kg/min): 0 | Headache (nervous system disorders) (healthy males [4]; high dose 15 ng/kg/min): 1(16.7%) | Palpitations (cardiac disorders) (healthy males [4]; high dose 15 ng/kg/min): 0 | Serious adverse events (healthy males [4]; high dose 15 ng/kg/min): 0 | Severe adverse events (healthy males [4]; high dose 15 ng/kg/min): 0 | Treatment-related adverse events (healthy males [4]; high dose 15 ng/kg/min): 2(33.3%) | Wenckebach type atrioventricular block (cardiac disorders) (healthy males [4]; high dose 15 ng/kg/min): 1(16.7%) | Any adverse event (healthy males [4]; low dose 3 ng/kg/min): 0 | Deaths (healthy males [4]; low dose 3 ng/kg/min): 0 | Diarrhea (gastrointestinal disorders) (healthy males [4]; low dose 3 ng/kg/min): 0 | Headache (nervous system disorders) (healthy males [4]; low dose 3 ng/kg/min): 0 | Palpitations (cardiac disorders) (healthy males [4]; low dose 3 ng/kg/min): 0 | Serious adverse events (healthy males [4]; low dose 3 ng/kg/min): 0 | Severe adverse events (healthy males [4]; low dose 3 ng/kg/min): 0 | Treatment-related adverse events (healthy males [4]; low dose 3 ng/kg/min): 0 | Wenckebach type atrioventricular block (cardiac disorders) (healthy males [4]; low dose 3 ng/kg/min): 0 | Any adverse event (healthy males [4]; medium dose 9 ng/kg/min): 3(50.0%) | Deaths (healthy males [4]; medium dose 9 ng/kg/min): 0 | Diarrhea (gastrointestinal disorders) (healthy males [4]; medium dose 9 ng/kg/min): 0 | Headache (nervous system disorders) (healthy males [4]; medium dose 9 ng/kg/min): 1(16.7%) | Palpitations (cardiac disorders) (healthy males [4]; medium dose 9 ng/kg/min): 0 | Serious adverse events (healthy males [4]; medium dose 9 ng/kg/min): 0 | Severe adverse events (healthy males [4]; medium dose 9 ng/kg/min): 0 | Treatment-related adverse events (healthy males [4]; medium dose 9 ng/kg/min): 3(50.0%) | Wenckebach type atrioventricular block (cardiac disorders) (healthy males [4]; medium dose 9 ng/kg/min): 2(33.3%) | Changes in clinical laboratory test values (healthy males [5]): no changes due to the direct effect of AM | ECG abnormalities, including monitor ECG (healthy males [6]; 15 ng/kg/min 8 h per day for 7 days): not reported | Withdrawal from the study due to headache (healthy males [6]; AM 15 ng/kg/min group, n = 6): one withdrawal
